TPT1 inh: Candida albicans TPT1 enzyme inhibitors, primary screen, biochemical, fluorescence polarization; AID 1962, 2009; tRNA 2'-phosphotransferase TPT1 (Candida albicans SC5314); inhibition, % at 5 µM; 0.81% of 300,000 active; recombinant caTPT1, FP RNA substrate dephosphorylation;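 active means inhibition above the mean of all tested compounds plus 3 SD, set per screening campaign, cut at about 24% in these data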;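 further: plate controls were DMSO alone for no effect and ferristatin control at 100 nM for full effect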
CRFR2-BP antag: antagonists of CRF-BP/CRF-R2 complex, primary screen, cell-based, HEK293, calcium dye fluorescence, uHTS; 0.59% of 350,000 active; inhibition, % at 11.8 µM; CRF-induced calcium fluorescence;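 active means inhibition of the ligand-induced calcium signal above about 50% at the single tested concentration, limit read from the data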
CRFBP-R2 agonist: agonists of CRF-BP/CRF-R2 complex, primary screen, cell-based, HEK293, calcium dye fluorescence, uHTS; CRF-binding protein / CRF receptor 2 complex (human); calcium dye fluorescence (FLIPR); percent of saturating CRF peptide response; activation, % at 13.2 µM; 0.46% of 350,000 active; AID 588473, 2011;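 active means activation of at least 50%, plus an integration ratio under a set limit after plate pattern correction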;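 further: plate controls were neutral control wells without compound for no effect and CRF at EC100 for full effect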
Rpn11 block: Rpn11 (PSMD14) deubiquitinase inhibitors, primary screen, biochemical, fluorescence polarization, uHTS | 26S proteasome non-ATPase regulatory subunit 14 (Homo sapiens), O00487 | 0.59% of 360,000 active | human 26S proteasome, Ub4-pepOG fluorescence polarization; 20S core pre-blocked with epoxomicin | calls only at 20 µM;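 active means inhibition at 20 µM, scaled to each plate's controls, above about 33%, limit read from the data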
Target sequence (O00487 whole entry, looked up): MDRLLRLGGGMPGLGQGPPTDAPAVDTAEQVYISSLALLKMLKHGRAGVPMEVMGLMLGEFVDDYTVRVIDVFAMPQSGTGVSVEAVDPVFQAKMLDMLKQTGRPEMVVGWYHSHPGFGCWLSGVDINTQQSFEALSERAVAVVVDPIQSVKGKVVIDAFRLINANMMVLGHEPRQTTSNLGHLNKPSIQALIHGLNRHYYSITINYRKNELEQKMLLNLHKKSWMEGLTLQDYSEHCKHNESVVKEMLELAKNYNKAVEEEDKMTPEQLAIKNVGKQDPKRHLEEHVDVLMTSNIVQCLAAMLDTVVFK
CSN inh: inhibitors of CSN-mediated cullin deneddylation, primary screen, biochemical, fluorescence polarization, uHTS; COP9 signalosome complex subunit 5 (Homo sapiens), Q92905; Purified CSN, SCF-Nedd8-OG deneddylation; inhibition, % at 12.5 µM; 0.38% of 360,000 active;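 active means pattern-corrected inhibition above about 35%, with an unprinted fluorescence ratio check between 0.5 and 1.5, limit read from the data, passing the limit was not always enough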;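 further: 0% = enzyme with substrate and 100% = substrate without enzyme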
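assay system = purified human Csn5 enzyme expressed in HEK293T cells | amount = 0.24 nM enzyme | buffer or medium = Tris/NaCl/DTT buffer, pH 7.5 | reagent = 10 nM SCFSkp2-Nedd8OG | compound = one concentration, 12.5 µM, 0.25% DMSO | times = 90 min reaction at room temperature | signal = FP | read-out basis = % inhibition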
HNF4A DNA FP: change in binding of human HNF4A to DNA, primary screen, biochemical, fluorescence polarization, FITC-DNA. Hepatocyte nuclear factor 4-alpha (Homo sapiens), P41235. 1 h. activity change, % at 10 µM. 0.3% of 360,000 active. AID 1224865, 2016; in the data active means activity change above about 30%, passing the limit was not always enough
caTPT1 confirm: Candida albicans TPT1 inhibitors, confirmation, biochemical, fluorescence polarization, triplicate | AID 2149, 2009 | shares compounds with TPT1 inh | 74% of 2,400 active | inhibition, % at 5 µM | recombinant caTPT1, RNase T1 coupled;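 active means inhibition above the primary screen limit, the mean inhibition of all tested compounds plus 3 SD, cut at about 25% in these data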
RNase T1 inh: RNase T1 inhibitors, counter-screen for TPT1 inhibitor project, biochemical, fluorescence polarization; shares compounds with TPT1 inh; RNase T1 cleavage, 1536-well; inhibition, % at 5 µM; 83% of 2,400 active; AID 2153, 2009;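 active means inhibition above the solvent-only control well mean plus 3 SD, limit set per screening run, cut at about 23% in these data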;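 further: plate controls were DMSO wells with enzyme for no effect and wells without RNase T1 for full effect; inhibitors block cleavage so intact labeled substrate keeps polarization high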
Target sequence (P00651 whole entry, looked up): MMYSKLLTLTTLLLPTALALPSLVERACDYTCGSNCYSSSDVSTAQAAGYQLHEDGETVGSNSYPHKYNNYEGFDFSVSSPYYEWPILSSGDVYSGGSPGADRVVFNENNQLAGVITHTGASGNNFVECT
CSN deneddyl val: Csn5 deneddylation inhibitors, confirmation, biochemical, fluorescence polarization, single concentration, SCF-Nedd8OG substrate | shares compounds with CSN inh | Csn5 deneddylation of SCF-Nedd8OG, 90 min | inhibition, % at 16.6 µM | 62% of 540 active; in the data active means inhibition above about 50%;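 further: 0% = DMSO with enzyme and 100% = no enzyme wells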
MMP-2 counter: MMP-2 protease inhibition counter-screen, confirmation, counter-screen for CSN deneddylation inhibitor project, biochemical, fluorescence, single concentration. shares compounds with CSN inh. recombinant MMP-2, FRET substrate fluorescence, 60 min. inhibition, % at 16.6 µM. 33% of 540 active;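 active means corrected plate-normalized z-score of 5 or more, or -5 or less, or inhibition of 15% or more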;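 further: plate controls were DMSO wells with enzyme for no effect and buffer wells lacking MMP-2 for full effect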
Thrombin counter: counter-screen for CSN deneddylation inhibitors: bovine thrombin inhibition | shares compounds with CSN inh | bovine thrombin cleavage of Ub4-pepOG, fluorescence polarization | inhibition, % at 16.6 µM | 49% of 540 active | AID 720656;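 active means inhibition at or above a set limit, with a fluorescence interference ratio between 0.5 and a set maximum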
Active calls of the source: *; i = inactive; . = not tested or not shown. An excerpt weighted towards active compounds, which were near 2.3% of everything screened.

SMILES | TPT1 inh | CRFR2-BP antag | CRFBP-R2 agonist | Rpn11 block | CSN inh | HNF4A DNA FP | caTPT1 confirm | RNase T1 inh | CSN deneddyl val | MMP-2 counter | Thrombin counter
CCOC(=O)CN1C(=O)S/C(=C/C=C/c2ccc(N(C)C)cc2)C1=O | 87.2* | -127.3 | 89.8* | . | 39.7* | 45.7* | 86.6* | 88.4* | 61.9* | -44.1* | 65.6*
O=C(c1ccc(N2CN(C(=O)c3ccco3)c3nc4ccccc4nc32)cc1)N1CCOCC1 | -4.1 | -14.3 | 2.7 | i | -1.6 | -2.2 | . | . | . | . | .
COC1=CC(=Cc2c(N)n3nc(CC(=O)N4CCCCC4)sc3nc2=O)C=C(OC)C1=O | 30.7* | -134.9 | 173.0* | . | 77.6* | 37.9* | 111.8* | 110.4* | 33.8 | -10.7 | 73.7*
Cc1c(N2C(=O)/C(=C\c3ccc(N(C)C)cc3)N(C)C2=S)c(=O)n(-c2ccccc2)n1C | 150.3* | -26.2 | 12.1 | . | 75.4* | 43.9* | 132.4* | 133.4* | 85.4* | -7.0 | 67.9*
Cc1ccc2c(nc3s/c(=C\c4ccc(-c5ccccc5C(=O)O)o4)c(=O)n32)c1C | 116.0* | -76.7 | 126.3* | . | 102.2* | 83.1 | 137.8* | 130.4* | -26.8 | -26.8 | 17.6
CCC(c1nnnn1Cc1ccco1)N1CCC(C(N)=O)CC1 (stereo unspecified) | -1.1 | 12.6 | 0.9 | i | 2.0 | -2.6 | . | . | . | . | .
COc1ccc(NC(=O)/C(Cl)=C(/Cl)S(=O)Cc2ccccc2Cl)cn1 (stereo unspecified) | . | -8.4 | 34.6 | . | . | . | . | . | . | . | .
COC(=O)CN1C(=S)N(c2ccc(OC)cc2)C(=O)/C1=C/c1ccc(N2CCOCC2)cc1 | 150.7* | -49.0 | 35.3 | . | 35.6* | 60.8* | 116.0* | 122.9* | 175.0* | -22.0 | 14.1
CC(=O)Nc1ccc(C=NNc2ccc([N+](=O)[O-])cc2S(=O)(=O)Nc2ccccc2C(=O)O)cc1 | . | 5.2 | 2.4 | i | 12.1 | 14.0 | . | . | . | . | .
O=C1ON=C(c2ccccc2)/C1=C/c1ccccc1 | -2.8 | 10.0 | 0.1 | i | -0.4 | 1.0 | . | . | . | . | .
CN(C)c1ccc(/C=C(/C(=O)c2ccc(Cl)cc2Cl)n2cncn2)cc1 | 120.9* | -122.2 | 70.8* | . | 79.4* | 91.6* | 132.3* | 131.2* | 92.9* | -23.3* | 70.2*
Cc1ccccc1C(=O)NC(=S)Nc1ccccc1N1CCCC1 | 0.1 | -46.3 | -1.4 | i | 5.0 | -2.6 | . | . | . | . | .
CCOc1ccc(NC(=O)CSc2nnc(CCNC(=O)c3ccc(OC)cc3)n2CC)cc1 | 0.7 | -19.8 | -1.6 | i | -3.4 | 0.5 | . | . | . | . | .
